SUMO1-SIM PPI = modulators of SUMO1 protein-protein interactions, primary screen, biochemical, uHTS; 360,000 compounds, 0.33% hits; SUMO1 binding to a labelled peptide, TR-FRET, 1 h; Small ubiquitin-related modifier 1 (Homo sapiens), P63165; inhibition, % at 20 µM; in the data active = inhibition above about 37%
Target sequence (P63165 whole entry, looked up): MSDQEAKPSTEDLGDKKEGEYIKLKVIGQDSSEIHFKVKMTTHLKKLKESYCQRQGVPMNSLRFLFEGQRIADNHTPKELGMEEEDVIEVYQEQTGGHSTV
GRK2 inh = compounds blocking aptamer binding on GRK2 – biochemical, human GRK2, bead flow cytometry, HTS, primary screen. Beta-adrenergic receptor kinase 1 (Homo sapiens), P25098. FAM-aptamer displacement from GRK2. inhibition of aptamer binding, % at 10 µM. 330,000 compounds, 0.59% hits. AID 488847, 2010;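 active = inhibition of aptamer binding above 40%, roughly 3 SD of noise, on plates passing a quality check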;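 also: median bead fluorescence of bound FAM aptamer so fluorescent compounds give negative values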
STEP block = STEP phosphatase inhibitors, primary screen, biochemical, fluorescence intensity, uHTS | recombinant STEP, OMFP fluorogenic substrate | inhibition, % at 20 µM | AID 588621, 2011 | 360,000 compounds, 0.25% hits;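 active = inhibition at 20 µM, scaled per plate between control wells, above about 37%, limit read from the data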
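material = STEP tyrosine phosphatase | reagent = fluorogenic phosphatase substrate OMFP at 25 µM final | doses = single compound dose of 20 µM, 1% DMSO final | schedule = 20 min reaction, room temperature, in the dark | measured by = fluorescence, 480/540 nm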
LMPTP block = LMPTP phosphatase inhibitors, primary screen, biochemical, fluorescence intensity, uHTS | inhibition, % at 20 µM | AID 651560, 2012 | 360,000 compounds, 0.22% hits | recombinant LMPTP-A, OMFP fluorogenic substrate;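 active = compounds that cut the enzyme signal by at least half of the control window in the single-dose screen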
Target sequence (P24666 whole entry, looked up): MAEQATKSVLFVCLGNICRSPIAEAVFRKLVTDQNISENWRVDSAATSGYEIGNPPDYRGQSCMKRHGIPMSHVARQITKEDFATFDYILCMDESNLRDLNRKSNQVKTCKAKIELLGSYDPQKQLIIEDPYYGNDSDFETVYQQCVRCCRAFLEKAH
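Assay system: LMPTP-A, protein tyrosine phosphatase of low molecular weight / Medium: pH 6.0 Bis-Tris buffer with DTT and Triton X-100 / Schedule: 50 min enzyme reaction at room temperature, protected from light / Measured by: endpoint fluorescence intensity from OMFP dephosphorylation / Read-out basis: % inhibition relative to no-enzyme and uninhibited control wells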
DNMT1 block = human DNMT1 methyltransferase inhibitors, primary screen, biochemical, molecular beacon, fluorescence, HinP1I cleavage, uHTS | AID 588458, 2011 | inhibition (reported as % activation of signal), % at 10 µM | 360,000 compounds, 0.83% hits; in the data active = inhibition above about 50%
Scp-1 inhibitor = Scp-1 phosphatase inhibitors, primary screen, biochemical, colorimetric, uHTS. AID 493091, 2011. 340,000 compounds, 0.88% hits. inhibition, % at 20 µM. Recombinant Scp1, phosphopeptide, malachite green phosphate absorbance;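 active = inhibition above about 50% at 20 µM, limit read from the data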
Target sequence (Q9GZU7 76-261 limits assumed): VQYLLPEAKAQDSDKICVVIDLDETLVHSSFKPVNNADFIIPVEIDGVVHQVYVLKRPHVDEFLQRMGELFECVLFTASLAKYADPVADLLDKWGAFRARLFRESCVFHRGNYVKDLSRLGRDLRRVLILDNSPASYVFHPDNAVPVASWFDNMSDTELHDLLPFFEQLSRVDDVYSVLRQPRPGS
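Material: truncated SCP-1 phosphatase (76-261aa) / Buffer or medium: 50 mM Tris acetate pH 5.5, 0.005% Tween-20, 10 mM MgCl2 / Compound dosing: one concentration, 20 µM, with 1.0% DMSO / Incubation: 45 min room-temperature reaction, 5 min colour, 30 min stabiliser / Detection: colorimetric free-phosphate detection, absorbance 630 nm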
GRK2 CP1 = GRK2 aptamer-displacing inhibitors, retest, confirmation, biochemical, cherry pick 1, bead flow cytometry | shares compounds with GRK2 inh | bead-bound GRK2, FAM-aptamer displacement | aptamer displacement, % at 10 µM | 2,000 compounds, 4% hits | AID 504451, 2011;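 active = aptamer displacement above 40%, near three times the noise of non-fluorescent compounds, on plates passing quality checks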;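 also: negative values mostly reflect intrinsic compound fluorescence rather than true enhancement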
Aptamer quench 1 = counter-screen for GRK2 aptamer inhibitors: fluorescent aptamer quenchers; shares compounds with GRK2 inh; Fluorescent RNA aptamer beads, quenching, flow cytometry; active compounds read high; fluorescence change (kMESF span), kMESF (test concentration not listed); 110 tested, under 10 active; AID 504521;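 active = compounds whose bead fluorescence drops by more than 37 kMESF across the dose range, marking them as dye quenchers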
FAM quench CP1 = quenches fluorescent RNA aptamer, GRK2 hit artifact; shares compounds with GRK2 inh; Carboxyfluorescein RNA aptamer on beads, flow cytometry quenching; active compounds read low; fluorescence response (% of DMSO), % at 10 µM; 2,000 tested, under 10 active; AID 504580;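 active = compounds that quench the bead-bound fluorescent RNA probe, cutting fluorescence to under half of the solvent control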;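 also: counterscreen run without GRK2 so only probe quenching by compound is measured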
Of the large screens only hits and unclear results are named; the others gave an inactive call (follow-up assays come after a bar, where shown). Rows were chosen to be rich in hits. Some 2.1% of all compounds tested hit in one or more screens of this group.

COc1cc(/C=N/Nc2nc3ccccc3s2)cc([N+](=O)[O-])c1O	GRK2 inh 68 | GRK2 CP1 inactive | FAM quench CP1 inactive
C/C(=N\NC(=O)c1cccs1)c1ccc2ccccc2c1	none | GRK2 CP1 inactive | FAM quench CP1 inactive
COc1ccc(C(=O)C[C@@H]2OC[C@H](Cc3ccccc3)N2S(=O)(=O)c2ccc(C)cc2)cc1OC	none (no result: GRK2 inh, STEP block, DNMT1 block, Scp-1 inhibitor)
O=C(NCc1ccccc1)C(c1ccco1)N1CCN(c2ccccc2F)CC1 (centres undefined)	none (no result: GRK2 inh, STEP block, DNMT1 block, Scp-1 inhibitor)
CC(=O)n1cc([C@@H]2C=C(C(=O)Nc3ccccc3)O[C@H](OCc3ccc(CO)cc3)C2)c2ccccc21	GRK2 inh 64 | GRK2 CP1 inactive | FAM quench CP1 inactive
CC(C)CC1NC(=O)c2cccnc2-n2c1nc1cc(F)ccc1c2=O (centres undefined)	none (no result: GRK2 inh, Scp-1 inhibitor)
COc1ccccc1Nc1nc(-c2sc(N)nc2C)cs1	none
COc1cccc(OC)c1C(=O)OCC(=O)NCCCc1ccccc1	none
COC(=O)CCCn1cc(CN2CC(N3CCN(C4CCN(C)CC4)CC3)CS2(=O)=O)nn1 (centres undefined)	none (no result: GRK2 inh, STEP block, DNMT1 block, Scp-1 inhibitor)
COc1ccc(-n2nnnc2SCC(=O)NNC(=O)c2ccc([N+](=O)[O-])cc2)cc1	none
O=C(NC1CCCc2ccccc21)c1cccc(S(=O)(=O)N2CCN(c3ccccc3)CC2)c1 (centres undefined)	none | GRK2 CP1 inactive | FAM quench CP1 inactive
CC(C)(CNC(=O)c1cc(-c2ccc(Cl)s2)nc2ccccc12)N1CCOCC1	GRK2 inh 52 | GRK2 CP1 inactive | FAM quench CP1 inactive
CN(C)CCCN(C(=O)CCSc1ccccc1)c1nc2cc3c(cc2s1)OCO3	GRK2 inh 68 | GRK2 CP1 inactive | FAM quench CP1 inactive
O=C(C[n+]1cc(Br)cc2ccccc21)c1ccccc1	GRK2 inh 45 | GRK2 CP1 inactive | FAM quench CP1 inactive
CC(=O)Nc1ccc(N(C)C)cc1[N+](=O)[O-]	GRK2 inh 41.0 | GRK2 CP1 78.5 | Aptamer quench 1 inactive | FAM quench CP1 inactive
Cc1ccc(S(=O)(=O)N2C3CC(c4ccccc4)N(S(=O)(=O)c4ccccc4Cl)CC3C(=O)C[C@H]2c2ccccc2)cc1 (some centres undefined)	none (no result: GRK2 inh, STEP block, DNMT1 block, Scp-1 inhibitor)
CC(C)=CCn1c2ccc(NC(=S)NC3CC3)cc2c(=O)n1C	none (no result: GRK2 inh, Scp-1 inhibitor)
Cc1ccccc1-c1nc(CN2CCCC(C(=O)NCc3cccnc3)C2)c(C)o1 (centres undefined)	none | GRK2 CP1 inactive | FAM quench CP1 inactive
O=C(Nc1ccc(N2CCN(C(=O)c3ccco3)CC2)cc1)c1ccc([N+](=O)[O-])cc1Cl	none
